# Measurements taken from ChEMBL document CHEMBL1926614, “Substituted thiazoles V. synthesis and antitumor activity of novel thiazolo[2,3-b]quinazoline and pyrido[4,3-d]thiazolo[3,2-a]pyrimidine analogues” (2012).
# Active and inactive are the calls of the source. No cut-off for these calls is given here.
# Experiments:
# Assay type in all cases: functional
# [1] = Cytotoxicity against human CNS cancer cells after 48 hrs by coulter counting; conditions: Cancer cell lines
# Method in brief: (§1)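 NCI 60-cell-line panel covering nine tumour subpanels, tested over a 5-log dose range. Compounds were dissolved in DMSO and diluted in phosphate-buffered saline to a final DMSO below 1%. Wells held 6 × 10⁴ cells/ml and were run in duplicate. Controls contained PBS and DMSO at matching dilutions. Incubation was at 37 °C in humidified 5% CO₂. GI₅₀, TGI and LC₅₀ were reported.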
# [2] = Cytotoxicity against human melanoma cells after 48 hrs by coulter counting; conditions: Melanoma cell; for CC50: read-out: LC50 (the source's name); method in brief: as §1
# [3] = Cytotoxicity against human renal cancer cells after 48 hrs by coulter counting; conditions: Cancer cell lines; method in brief: as §1
# [4] = Cytotoxicity against human ovarian cancer cells after 48 hrs by coulter counting; conditions: Cancer cell lines; for CC50: read-out: LC50 (the source's name); method in brief: as §1
# [5] = Cytotoxicity against human prostate cancer cells after 48 hrs by coulter counting; conditions: Cancer cell lines; method in brief: as §1
# [6] = Cytotoxicity against human breast cancer cells after 48 hrs by coulter counting; conditions: Cancer cell lines; for CC50: read-out: LC50 (the source's name); method in brief: as §1
# NSCLC = assay: Cytotoxicity against human NSCLC cells after 48 hrs by coulter counting; conditions: for CC50: read-out: LC50 (the source's name); method in brief: as §1
# UACC-257 = assay: Growth inhibition of human UACC257 cells at 10 uM after 48 hrs by coulter counting; conditions: UACC-257, 48 h, read-out: GI
# Method in brief: (§2)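 Single-dose screen in the NCI 60 human tumor cell line panel (nine subpanels). Compounds dissolved in DMSO and diluted in phosphate buffered saline, keeping final DMSO below 1%. Added in duplicate wells to cells at 6 × 10⁴ cells/ml. Controls held PBS and DMSO at matching dilutions. Incubated at 37 °C, humidified, 5% CO₂. Reported as percent growth of treated cells.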
# UACC-62 = assay: Growth inhibition of human UACC62 cells at 10 uM after 48 hrs by coulter counting; conditions: UACC-62, 48 h, read-out: GI; method in brief: as §2
# K562 = assay: Growth inhibition of human K562 cells at 10 uM after 48 hrs by coulter counting
# Method in brief: (§3)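 Single-dose primary screen across the full NCI 60-cell-line panel. Stocks were made in DMSO and diluted in PBS to a final DMSO below 1%. Cultures at 6 × 10⁴ cells/ml were run in duplicate wells alongside PBS/DMSO vehicle controls at 37 °C in humidified 5% CO₂. Data were expressed as percent growth of treated cells.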
# RPMI-8226 = assay: Growth inhibition of human RPMI8226 cells at 10 uM after 48 hrs by coulter counting; method in brief: as §3
# SR = assay: Growth inhibition of human SR cells at 10 uM after 48 hrs by coulter counting; method in brief: as §2
# A549 = assay: Growth inhibition of human A549 cells at 10 uM after 48 hrs by coulter counting; conditions: A549, 48 h, read-out: GI; method in brief: as §3
# EKVX = assay: Growth inhibition of human EKVX cells at 10 uM after 48 hrs by coulter counting; conditions: read-out: GI; method in brief: as §3
# HOP-62 = assay: Growth inhibition of human HOP62 cells at 10 uM after 48 hrs by coulter counting; method in brief: as §3
# NCI-H226 = assay: Growth inhibition of human NCI-H226 cells at 10 uM after 48 hrs by coulter counting; conditions: NCI-H226, 48 h, read-out: GI; method in brief: as §3
# [7] = Growth inhibition of human NCI-322M cells at 10 uM after 48 hrs by coulter counting; conditions: read-out: GI; method in brief: as §3
# NCI-H460 = assay: Growth inhibition of human NCI-H460 cells at 10 uM after 48 hrs by coulter counting; method in brief: as §3
# NCI-H522 = assay: Growth inhibition of human NCI-H522 cells at 10 uM after 48 hrs by coulter counting; conditions: NCI-H522, 48 h, read-out: GI; method in brief: as §3
# HCT-116 = assay: Growth inhibition of human HCT116 cells at 10 uM after 48 hrs by coulter counting; method in brief: as §3
# HT-29 = assay: Growth inhibition of human HT-29 cells at 10 uM after 48 hrs by coulter counting; method in brief: as §3
# KM12 = assay: Growth inhibition of human KM12 cells at 10 uM after 48 hrs by coulter counting; method in brief: as §3
# SNB-19 = assay: Growth inhibition of human SNB19 cells at 10 uM after 48 hrs by coulter counting; conditions: SNB-19, 48 h, read-out: GI; method in brief: as §3
# LOX IMVI = assay: Growth inhibition of human LOXIMVI cells at 10 uM after 48 hrs by coulter counting; method in brief: as §3
# M14 = assay: Growth inhibition of human M14 cells at 10 uM after 48 hrs by coulter counting; conditions: M14, 48 h, read-out: GI; method in brief: as §3
# MDA-MB-435 = assay: Growth inhibition of human MDA-MB-435 cells at 10 uM after 48 hrs by coulter counting; method in brief: as §3
# SK-MEL-2 = assay: Growth inhibition of human SK-MEL-2 cells at 10 uM after 48 hrs by coulter counting; conditions: SK-MEL-2, 48 h, read-out: GI; method in brief: as §3
# SK-MEL-28 = assay: Growth inhibition of human SK-MEL-28 cells at 10 uM after 48 hrs by coulter counting; conditions: SK-MEL-28, 48 h, read-out: GI; method in brief: as §3
# SK-MEL-5 = assay: Growth inhibition of human SK-MEL-5 cells at 10 uM after 48 hrs by coulter counting; conditions: SK-MEL-5, 48 h, read-out: GI; method in brief: as §3
# NCI/ADR-RES = assay: Growth inhibition of human NCI/ADR-RES cells at 10 uM after 48 hrs by coulter counting; conditions: read-out: GI; method in brief: as §3
# A498 = assay: Growth inhibition of human A498 cells at 10 uM after 48 hrs by coulter counting; conditions: A498, 48 h, read-out: GI; method in brief: as §3
# CAKI-1 = assay: Growth inhibition of human Caki1 cells at 10 uM after 48 hrs by coulter counting; method in brief: as §3
# UO-31 = assay: Growth inhibition of human UO31 cells at 10 uM after 48 hrs by coulter counting; method in brief: as §2
# DU-145 = assay: Growth inhibition of human DU145 cells at 10 uM after 48 hrs by coulter counting; method in brief: as §3
# OVCAR-3 = assay: Growth inhibition of human OVCAR3 cells at 10 uM after 48 hrs by coulter counting; method in brief: as §3
# 786-0 = assay: Growth inhibition of human 786-0 cells at 10 uM after 48 hrs by coulter counting; conditions: 786-0, 48 h, read-out: GI; method in brief: as §3
# SN12C = assay: Growth inhibition of human SN12C cells at 10 uM after 48 hrs by coulter counting; conditions: read-out: GI; method in brief: as §3
# [8] = Cytotoxicity against human leukemia cells after 48 hrs by coulter counting; conditions: Leukemia cell; for CC50: read-out: LC50 (the source's name); method in brief: as §1
# [9] = Cytotoxicity against human colon cancer cells after 48 hrs by coulter counting; conditions: Cancer cell lines; method in brief: as §1
smiles,measurement,setting,value
CCN1CC2=C(N=C3SC=CN3C2c2ccc(OC)cc2)/C(=C/c2ccc(OC)cc2)C1 (centres undefined),GI50,[1],4.7 µM
same,LC50,[1],68.2 µM
same,TGI,[1],9.4 µM
same,GI50,[2],3.5 µM
same,TGI,[2],10.9 µM
same,CC50,[2],55 µM
same,GI50,[3],2.3 µM
same,LC50 (concentration giving 50% net cell kill),[3],24.9 µM
same,TGI,[3],6 µM
same,GI50,[4],2.8 µM
same,TGI,[4],22.5 µM
same,CC50,[4],74.7 µM
same,GI50,[5],2.8 µM
same,LC50 (concentration killing 50% of cells),[5],68.1 µM
same,TGI,[5],43.9 µM
same,GI50,[6],2.5 µM
same,TGI,[6],8 µM
same,CC50,[6],73.4 µM
same,GI50,NSCLC,2.5 µM
same,TGI,NSCLC,18.3 µM
same,CC50,NSCLC,64.9 µM
same,inhibition of growth at 10 µM,UACC-257,44.8%
same,inhibition of growth at 10 µM,UACC-62,49.3%
same,growth inhibition (GI),K562,Active
same,growth inhibition (GI),RPMI-8226,Active
same,growth inhibition (GI),SR,Active
same,inhibition of growth at 10 µM,A549,66.3%
same,inhibition of growth at 10 µM,EKVX,51.9%
same,growth inhibition (GI),HOP-62,Active
same,inhibition of growth at 10 µM,NCI-H226,88%
same,inhibition of growth at 10 µM,[7],29%
same,growth inhibition (GI),NCI-H460,Active
same,inhibition of growth at 10 µM,NCI-H522,52.3%
same,growth inhibition (GI),HCT-116,Active
same,growth inhibition (GI),HT-29,Active
same,growth inhibition (GI),KM12,Active
same,inhibition of growth at 10 µM,SNB-19,68.3%
same,growth inhibition (GI),LOX IMVI,Active
same,inhibition of growth at 10 µM,M14,97.5%
same,growth inhibition (GI),MDA-MB-435,Active
same,inhibition of growth at 10 µM,SK-MEL-2,> 10%
same,inhibition of growth at 10 µM,SK-MEL-28,10.9%
same,inhibition of growth at 10 µM,SK-MEL-5,74.4%
same,inhibition of growth at 10 µM,NCI/ADR-RES,76.9%
same,inhibition of growth at 10 µM,A498,11.1%
same,inhibition of growth at 10 µM,"CAKI-1; CAKI-1, 48 h, read-out: GI",78.3%
same,growth inhibition (GI),UO-31,Active
same,growth inhibition (GI),DU-145,Active
same,growth inhibition (GI),OVCAR-3,Active
same,inhibition of growth at 10 µM,786-0,53.2%
same,inhibition of growth at 10 µM,SN12C,96.9%
same,GI50,[8],2.7 µM
same,TGI,[8],81.6 µM
same,CC50,[8],> 100 µM
same,GI50,[9],1.7 µM
same,LC50 (concentration giving 50% net cell kill),[9],6.7 µM
same,TGI,[9],3.4 µM
CCN1CC2=C(N=C3SC=CN3C2c2ccc(OC)c(OC)c2)/C(=C/c2ccc(OC)c(OC)c2)C1 (centres undefined),GI50,[1],3.3 µM
same,LC50,[1],82.8 µM
same,TGI,[1],26.7 µM
same,GI50,[2],3.4 µM
same,TGI,[2],10.1 µM
same,CC50,[2],44.6 µM
same,GI50,[3],3.1 µM
same,LC50 (concentration giving 50% net cell kill),[3],52.8 µM
same,TGI,[3],9.8 µM
same,GI50,[4],3.2 µM
same,TGI,[4],48.9 µM
same,CC50,[4],90.5 µM
same,GI50,[5],3.4 µM
same,LC50 (concentration killing 50% of cells),[5],68.4 µM
same,TGI,[5],29.8 µM
same,GI50,[6],19.3 µM
same,TGI,[6],43.9 µM
same,CC50,[6],74.7 µM
same,GI50,NSCLC,3.2 µM
same,TGI,NSCLC,40.1 µM
same,CC50,NSCLC,76.5 µM
same,inhibition of growth at 10 µM,UACC-257,63.2%
same,inhibition of growth at 10 µM,UACC-62,62.4%
same,inhibition of growth at 10 µM,"K562; K562, 48 h, read-out: GI",95.2%
same,growth inhibition (GI),RPMI-8226,Active
same,growth inhibition (GI),SR,Active
same,inhibition of growth at 10 µM,A549,61.1%
same,inhibition of growth at 10 µM,EKVX,27.1%
same,inhibition of growth at 10 µM,"HOP-62; HOP-62, 48 h, read-out: GI",84.7%
same,inhibition of growth at 10 µM,NCI-H226,53.2%
same,inhibition of growth at 10 µM,[7],19.1%
same,growth inhibition (GI),NCI-H460,Active
same,inhibition of growth at 10 µM,NCI-H522,46.1%
same,growth inhibition (GI),HCT-116,Active
same,growth inhibition (GI),HT-29,Active
same,growth inhibition (GI),KM12,Active
same,inhibition of growth at 10 µM,SNB-19,52.9%
same,growth inhibition (GI),LOX IMVI,Active
same,inhibition of growth at 10 µM,M14,94.3%
same,growth inhibition (GI),MDA-MB-435,Active
same,inhibition of growth at 10 µM,SK-MEL-2,11.5%
same,inhibition of growth at 10 µM,SK-MEL-28,61.3%
same,inhibition of growth at 10 µM,SK-MEL-5,60.9%
same,inhibition of growth at 10 µM,NCI/ADR-RES,91.2%
same,inhibition of growth at 10 µM,A498,18.4%
same,growth inhibition (GI),CAKI-1,Active
same,inhibition of growth at 10 µM,"UO-31; UO-31, 48 h, read-out: GI",40.7%
same,growth inhibition (GI),DU-145,Active
same,growth inhibition (GI),OVCAR-3,Active
same,inhibition of growth at 10 µM,786-0,> 10%
same,inhibition of growth at 10 µM,SN12C,83.1%
same,GI50,[8],2.6 µM
same,TGI,[8],30.7 µM
same,CC50,[8],> 100 µM
same,GI50,[9],2 µM
same,LC50 (concentration giving 50% net cell kill),[9],29.3 µM
same,TGI,[9],4.3 µM
